For 13 compounds, GFP response vs DMSO, GFP response relative to DMSO and GFP response, % of DMSO results are on record in PubChem BioAssay.

Structures are written as SMILES. Active and inactive are the calls of the source.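 How the source made its calls, unless noted: active means GFP response above 150% of the DMSO level; inconclusive means fewer than 70 events counted for a yeast strain; inactive means the rest.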

A short description of assay [1]: hit retest on RPL19A-GFP reporter strain – cell-based, S. cerevisiae, flow cytometry, cherry picks, mother/daughter gates, confirmation (AID 2270;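 active means GFP response below 50% of the DMSO control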). Particulars: 3 h, at 10 µM, stronger effect = lower value, 100 = same GFP as DMSO wells.
Assay [2] in a line: yeast TOR pathway reporter LAP4-GFP change – cell-based, cherry picks, flow cytometry, mother/daughter gates, confirmation (AID 2271;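 active means GFP response above 150% of the DMSO control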;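 further: ratio of sample to DMSO plate mean so 100% equals DMSO level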). Conditions: S. cerevisiae LAP4-GFP strain, 3 h, at 10 µM, stronger effect = higher value, 100 means same as DMSO control. The essentials:
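Test system: GFP-fusion yeast strain. Medium: synthetic complete (SC) yeast growth medium. Timing: 3 h treatment at 30 °C with rotation. Measured by: GFP by flow cytometry. Control set: positive rapamycin (400 ng/mL), negative DMSO.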

Assay [3] in a line: TOR pathway reporter MEP2-GFP, retest of hits – S. cerevisiae, flow cytometry GFP, cherry picks, confirmation (AID 2272;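 active means GFP response above 150% of the DMSO control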;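 further: ratio of well signal to plate DMSO mean so 100% equals DMSO level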). Conditions: S. cerevisiae MEP2-GFP strain, 3 h, at 10 µM, stronger effect = higher value.
A short description of assay [4]: yeast AGP1-GFP fluorescence change, single-dose – cell-based, flow cytometry, S. cerevisiae, cherry picks, confirmation (AID 2273).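 Further: median GFP channel fluorescence over the whole cell population gate.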 Conditions: S. cerevisiae AGP1-GFP strain, 3 h, at 10 µM.
A short description of assay [5]: TOR pathway CIT2 reporter hit retest – S. cerevisiae, GFP fusion, cherry picks, mother/daughter gates, confirmation (AID 2274). Particulars: S. cerevisiae CIT2-GFP strain, flow cytometry, 3 h, at 10 µM, stronger effect = higher value.
The mark [6] stands for this setting: measured here: daughter cell gate.
Where [7] appears, read: measured here: mother cell gate.
The mark [8] stands for this setting: measured here: daughter cell gate response.
The mark [9] stands for this setting: measured here: mother cell gate response.

Regarding `CC(C)(C)n1nc(-c2ccc(Cl)cc2)c2c(N)ncnc21`, the GFP response vs DMSO in assay [1] was 44.2% (active); in assay [1] (setting [6]), 39.7%; in assay [1] (setting [7]), 45.6%; in assay [3], 118% (inactive). The GFP response relative to DMSO in assay [2] was 191% (active); in assay [2] (setting [8]) it was 172%; in assay [2] (setting [9]) it was 195%. Besides, the GFP response, % of DMSO in assay [4] was 106% (inactive); in assay [5], 44.4% (inactive); in assay [5] (setting [6]), 46.1%; in assay [5] (setting [7]), 42.4%.
With `Cc1ccc(/C(N)=N/OC(=O)c2ccc(F)cc2)cc1`, the GFP response vs DMSO in assay [1] is 102% (inactive); in assay [1] (setting [6]), 102%; in assay [1] (setting [7]), 99.2%; in assay [3] it was 108% (inactive). In addition, the GFP response relative to DMSO in assay [2] was 128% (inactive); in assay [2] (setting [8]) it was 111%; in assay [2] (setting [9]), 129%. In addition, the GFP response, % of DMSO in assay [4] is 76.8% (inactive); in assay [5] it was 134% (inactive); in assay [5] (setting [6]) it was 121%; in assay [5] (setting [7]), 133%.
With `c1ccc2oc(SCc3nc4ccccc4s3)nc2c1`, the GFP response vs DMSO in assay [1] was 99% (inactive); in assay [1] (setting [6]), 98.9%; in assay [1] (setting [7]), 98.9%; in assay [3] it was 98.3% (inactive). The figures for the GFP response relative to DMSO in assay [2], in assay [2] (setting [8]) and in assay [2] (setting [9]) were 106% (inactive), 104% and 106%, respectively. For the same compound, the GFP response, % of DMSO was 95% (inactive) in assay [4], 99.7% (inactive) in assay [5], 99.1% in assay [5] (setting [6]) and 99.7% in assay [5] (setting [7]).
Turning to `O=C1c2ccccc2C2=Nc3ccccc3SC(c3cccc(F)c3)C12` (stereo not drawn), the GFP response vs DMSO in assay [1] was 102% (inactive); in assay [1] (setting [6]), 98.4%; in assay [1] (setting [7]), 102%; in assay [3], 139% (inactive). Also, the GFP response relative to DMSO in assay [2] is 106% (inactive); in assay [2] (setting [8]), 108%; in assay [2] (setting [9]), 102%. The GFP response, % of DMSO is 103% (inactive) in assay [4], 117% (inactive) in assay [5], 106% in assay [5] (setting [6]) and 106% in assay [5] (setting [7]).
As for `O=C1Nc2ccc(Br)cc2/C1=C/C1CC=CCC1` (stereo not drawn), the GFP response vs DMSO in assay [1] was 106% (inactive); in assay [1] (setting [6]), 100%; in assay [1] (setting [7]), 105%; in assay [3], 133% (inactive). Also, the GFP response relative to DMSO in assay [2] was 131% (inactive); in assay [2] (setting [8]) it was 122%; in assay [2] (setting [9]) it was 135%. For the same compound, the GFP response, % of DMSO in assay [4] is 111% (inactive); in assay [5], 108% (inactive); in assay [5] (setting [6]), 108%; in assay [5] (setting [7]), 104%.
Consider `COC(=O)c1ccccc1OCC(=O)NC1CCCCC1`, for which the GFP response vs DMSO in assay [1] was 88.9% (inactive); in assay [1] (setting [6]) it was 83.8%; in assay [1] (setting [7]) it was 92.2%; in assay [3], 89.9% (inactive). In addition, the values for the GFP response relative to DMSO in assay [2], in assay [2] (setting [8]) and in assay [2] (setting [9]) were 135% (inactive), 126% and 145%, respectively. Besides, the GFP response, % of DMSO in assay [4] is 91.7% (inactive); in assay [5] it was 84.1% (inactive); in assay [5] (setting [6]) it was 80.7%; in assay [5] (setting [7]), 85.5%.
Consider `CS(=O)(=O)Nc1cccc(C2=NN(S(C)(=O)=O)C(c3ccc4c(c3)OCO4)C2)c1` (stereo not drawn), for which the GFP response vs DMSO was 97.2% (inactive) in assay [1], 98.9% in assay [1] (setting [6]), 98.7% in assay [1] (setting [7]) and 102% (inactive) in assay [3]. For the same compound, the GFP response relative to DMSO in assay [2] is 99.2% (inactive); in assay [2] (setting [8]), 99.2%; in assay [2] (setting [9]), 98.3%. Moreover, the GFP response, % of DMSO was 99.5% (inactive) in assay [4], 103% (inactive) in assay [5], 103% in assay [5] (setting [6]) and 103% in assay [5] (setting [7]).
In the case of `Cc1cc2ccccn2c1C(=O)c1ccc([N+](=O)[O-])o1`, the GFP response vs DMSO in assay [1] is 102% (inactive); in assay [1] (setting [6]), 106%; in assay [1] (setting [7]) it was 94.6%; in assay [3], 132% (inactive). In addition, the GFP response relative to DMSO was 195% (active) in assay [2], 182% in assay [2] (setting [8]) and 196% in assay [2] (setting [9]). Moreover, the GFP response, % of DMSO in assay [4] is 109% (inactive); in assay [5] it was 98.4% (inactive); in assay [5] (setting [6]), 106%; in assay [5] (setting [7]), 87.8%.
As for `COc1ccc(/C=N/c2c(-c3ccco3)nc3ccccn23)cc1OC`, the GFP response vs DMSO in assay [1] is 97.8% (inactive); in assay [1] (setting [6]) it was 98.5%; in assay [1] (setting [7]), 98.6%; in assay [3], 102% (inactive). In addition, the figures for the GFP response relative to DMSO in assay [2], in assay [2] (setting [8]) and in assay [2] (setting [9]) were 95.3% (inactive), 96.5% and 93.6%, respectively. Further, the GFP response, % of DMSO was 98.9% (inactive) in assay [4], 101% (inactive) in assay [5], 100% in assay [5] (setting [6]) and 100% in assay [5] (setting [7]).
Regarding `Cc1cccc(NC(=O)c2ccc([N+](=O)[O-])o2)c1`, the GFP response vs DMSO in assay [1] is 103% (inactive); in assay [1] (setting [6]), 105%; in assay [1] (setting [7]) it was 101%; in assay [3], 106% (inactive). For the same compound, the GFP response relative to DMSO was 126% (inactive) in assay [2], 115% in assay [2] (setting [8]) and 125% in assay [2] (setting [9]). For the same compound, the GFP response, % of DMSO in assay [4] was 96.2% (inactive); in assay [5], 105% (inactive); in assay [5] (setting [6]) it was 106%; in assay [5] (setting [7]), 101%.
Take `C=CCN1C(=O)C2(C(C#N)=C(N)Oc3n[nH]c(CCC)c32)c2ccccc21` (stereo not drawn): the GFP response vs DMSO was 100% (inactive) in assay [1], 99.8% in assay [1] (setting [6]), 102% in assay [1] (setting [7]) and 100% (inactive) in assay [3]. Further, the values for the GFP response relative to DMSO in assay [2], in assay [2] (setting [8]) and in assay [2] (setting [9]) were 97.4% (inactive), 100% and 98.3%, respectively. Besides, the GFP response, % of DMSO in assay [4] was 102% (inactive); in assay [5] it was 100% (inactive); in assay [5] (setting [6]) it was 98.1%; in assay [5] (setting [7]) it was 102%.
For `O=C1CC(Sc2nnnn2C2CCCCC2)C(=O)N1c1ccccc1` (stereo not drawn), the GFP response vs DMSO in assay [1] is 94.3% (inactive); in assay [1] (setting [6]), 95.5%; in assay [1] (setting [7]) it was 94.8%; in assay [3] it was 97.5% (inactive). For the same compound, the GFP response relative to DMSO in assay [2] is 107% (inactive); in assay [2] (setting [8]), 104%; in assay [2] (setting [9]), 107%. The GFP response, % of DMSO is 99.3% (inactive) in assay [4], 95% (inactive) in assay [5], 94.6% in assay [5] (setting [6]) and 93.3% in assay [5] (setting [7]).
Regarding `O=S(=O)(c1ccccc1)c1ncc(C(F)(F)F)cc1O`, the GFP response vs DMSO was 96.5% (inactive) in assay [1], 98.4% in assay [1] (setting [6]), 94.8% in assay [1] (setting [7]) and 110% (inactive) in assay [3]. Moreover, the GFP response relative to DMSO in assay [2] is 97.7% (inactive); in assay [2] (setting [8]) it was 97.5%; in assay [2] (setting [9]) it was 99.5%. For the same compound, the GFP response, % of DMSO is 104% (inactive) in assay [4], 101% (inactive) in assay [5], 99.3% in assay [5] (setting [6]) and 102% in assay [5] (setting [7]).
